Compounds with a hit are over-represented: about 1.7% of the library has one in this group of screens.
LMPTP block: LMPTP (human) inhibition; recombinant LMPTP-A, OMFP fluorogenic substrate, fluorescence intensity; inhibition, % at 20 µM; 360,000 tested, 0.22% active; AID 651560;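 active = compounds that cut the enzyme signal by at least half of the control window in the single-dose screen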;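 also: plate controls were DMSO wells with enzyme plus substrate for no effect and substrate without enzyme for full effect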
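Assay system: LMPTP-A phosphatase enzyme | Input: 0.625 nM enzyme | Also added: Fluorogenic phosphatase substrate OMFP at 400 µM final | Compound dosing: One test concentration per compound, 20 µM, with 3% DMSO overall | Schedule: 50 min enzyme reaction at room temperature, protected from light | Signal: Fluorescence intensity | Benchmarks: no-enzyme and uninhibited controls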
STEP inh: blocks human striatal-enriched tyrosine phosphatase; P54829; recombinant STEP, OMFP fluorogenic substrate, fluorescence; inhibition, % at 20 µM; 360,000 tested, 0.25% active; AID 588621;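 active = inhibition at 20 µM, scaled per plate between control wells, above about 37%, limit read from the data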;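 also: 0% = DMSO with enzyme and substrate and 100% = substrate only without enzyme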
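System: isolated STEP enzyme; schedule: 20 min enzyme reaction at room temperature, protected from light; medium: Bis-Tris buffer pH 6.0, 2.5 mM DTT, 0.005% Tween 20; signal: fluorescence, 480/540 nm; dosing: single compound dose of 20 µM, 1% DMSO final; also added: OMFP substrate, 25 µM final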
SUMO1 PPI mod: modulators of human SUMO1-mediated protein-protein interactions; P63165; SUMO1 binding to a labelled peptide, TR-FRET, 1 h; inhibition, % at 20 µM; 360,000 tested, 0.33% active; AID 602429; in the data active = inhibition above about 37%
Scp1 inh: blocks human Scp-1 phosphatase activity; Q9GZU7; Recombinant Scp1, phosphopeptide, malachite green phosphate absorbance; inhibition, % at 20 µM; 340,000 tested, 0.88% active; AID 493091;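 active = inhibition above about 50% at 20 µM, limit read from the data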;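 also: plate controls were DMSO wells with enzyme for no effect and wells lacking enzyme for full effect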
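Test system – truncated SCP-1 phosphatase (76-261aa) · Reagent – Phosphorylated 17-residue peptide substrate · Incubation – 45 min room-temperature reaction, 5 min colour, 30 min stabiliser · Detection – colorimetric phosphate reagent with accelerator and stabiliser, absorbance at 630 nm · Measure – % inhibition at 20 µM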
DNMT1 block: blocks human DNA methyltransferase DNMT1. P26358. DNMT1 molecular beacon, Hinp1I cleavage, fluorescence. inhibition (reported as % activation of signal), % at 10 µM. 360,000 tested, 0.83% active. AID 588458; in the data active = inhibition above about 50%
Target sequence (P26358 504-1616 limits assumed): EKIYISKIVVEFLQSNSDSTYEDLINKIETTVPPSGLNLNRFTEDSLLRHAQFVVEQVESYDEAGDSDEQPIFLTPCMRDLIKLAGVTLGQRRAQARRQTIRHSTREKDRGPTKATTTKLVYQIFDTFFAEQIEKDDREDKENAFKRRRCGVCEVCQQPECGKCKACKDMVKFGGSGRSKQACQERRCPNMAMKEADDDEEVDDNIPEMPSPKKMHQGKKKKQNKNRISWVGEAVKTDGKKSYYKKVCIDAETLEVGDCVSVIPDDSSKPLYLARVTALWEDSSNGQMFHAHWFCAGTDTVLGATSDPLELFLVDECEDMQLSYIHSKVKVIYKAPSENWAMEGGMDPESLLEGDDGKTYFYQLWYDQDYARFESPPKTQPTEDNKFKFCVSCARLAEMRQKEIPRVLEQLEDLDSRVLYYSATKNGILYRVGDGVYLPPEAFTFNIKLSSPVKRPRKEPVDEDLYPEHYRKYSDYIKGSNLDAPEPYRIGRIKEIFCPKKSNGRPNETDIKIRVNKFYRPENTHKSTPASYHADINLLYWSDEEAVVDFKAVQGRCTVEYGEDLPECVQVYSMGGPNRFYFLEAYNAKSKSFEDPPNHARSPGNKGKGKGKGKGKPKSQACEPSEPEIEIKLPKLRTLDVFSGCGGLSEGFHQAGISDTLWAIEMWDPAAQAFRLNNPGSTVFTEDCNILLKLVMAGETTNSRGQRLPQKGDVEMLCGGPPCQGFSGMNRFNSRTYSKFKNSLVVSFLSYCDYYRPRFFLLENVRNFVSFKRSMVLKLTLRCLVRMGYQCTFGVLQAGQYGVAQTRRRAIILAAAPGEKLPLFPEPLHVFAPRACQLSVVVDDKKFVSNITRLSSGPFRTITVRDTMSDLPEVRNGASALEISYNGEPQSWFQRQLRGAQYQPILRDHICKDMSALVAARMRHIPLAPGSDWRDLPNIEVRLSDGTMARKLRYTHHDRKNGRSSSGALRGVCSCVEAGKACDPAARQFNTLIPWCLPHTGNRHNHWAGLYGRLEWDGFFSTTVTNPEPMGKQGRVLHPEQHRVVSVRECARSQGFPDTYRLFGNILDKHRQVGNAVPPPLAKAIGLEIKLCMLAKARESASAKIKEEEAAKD
Active calls of the source: *; i = inactive; · = no result shown; + = active, no number.

SMILES | LMPTP block | STEP inh | SUMO1 PPI mod | Scp1 inh | DNMT1 block
CCCCN1C(=O)C(=O)NC[C@@H]1CC1CCCCC1 | 6.5 | · | 44.7* | · | ·
O=c1[nH][nH]c2c1C(c1cccc(C(F)(F)F)c1)OC(CCc1ccccc1)C2 (configuration not stated) | 1.1 | · | -0.9 | · | ·
C=C(C)C(=O)Nc1ccc2c(c1)OCCOCCOCCO2 | 0.9 | 63.5* | 57.4* | 96.9* | 89.5*
CCC(C)(C)C1CCC(NC(=O)N2CCN(c3ccccc3O)CC2)CC1 (configuration not stated) | -2.8 | 1.1 | -0.5 | -1.8 | -2.7
Cc1ccc(Nc2ccc(N)cc2S(=O)(=O)O)cc1 | 67.1* | 4.6 | 26.6 | 14.9 | 12.7
CC(=O)Oc1cc(C(=O)OCC(=O)N2CCc3ccccc3C2)cc(OC(C)=O)c1OC(C)=O | 1.6 | 6.3 | 7.2 | 53.4* | 5.4
CN(C)CCN(C(=O)c1cccc2ccccc12)c1nc2cc3c(cc2s1)OCO3 | -2.3 | 0.6 | -5.7 | 0.4 | 0.7
O=c1[nH]c2ccccc2c2nc3ccccn3c12 | 0.0 | 2.3 | -2.5 | 0.4 | 8.3
O=C(COc1ccc(F)cc1Cl)Nc1ccccc1C(=O)N1CCCCC1 | 2.3 | 0.9 | -3.7 | -0.1 | -6.2
COC(=O)c1ccc2c(c1)C(C)(C)C(/C=C/c1ccc(O)cc1)=[N+]2C | 6.5 | -6.4 | -10.1 | 99.4* | -19.0
O=C(COC(=O)c1ccc([N+](=O)[O-])s1)NCc1ccc(F)cc1 | -0.3 | 2.2 | 49.4* | -10.3 | 27.8
Cc1cc(-c2ccc([N+](=O)[O-])cc2)nc2ccccc12 | 2.3 | 1.7 | -18.1 | -4.2 | 0.2
CCN(CC)CCCN=C1N[C@@H](c2cccc(F)c2)C(C(=O)OC)=C(C)N1Cc1ccccc1 | -1.8 | 2.0 | -3.8 | 102.6* | -1.2
COC(=O)C[C@H]1C=C[C@H](NC(=O)C2CCOCC2)[C@@H](CO)O1 | -1.1 | · | 0.4 | · | ·
O=C(/C=C/c1ccc(Br)cc1)NC(=O)c1ccccc1O | 56.5* | 12.8 | 20.7 | 58.6* | -0.4
O=C(Nc1ccc(C2=NCCN2)cc1)c1ccc(C(=O)Nc2ccc(C3=NCCN3)cc2)c([N+](=O)[O-])c1 | 82.4* | 14.5 | 96.0* | -7.1 | -6.5
Cn1cc(S(=O)(=O)N2CCCC2)cc1C(=O)O | 0.5 | 18.5 | 3.8 | 35.7 | 12.2
Fc1ccc(Nc2nnc(-c3ccncc3)s2)cc1Cl | 8.5 | -1.2 | 42.7* | · | 0.1
Nc1nc(SCC(=O)c2cc3ccccc3o2)n[nH]1 | 0.9 | -5.1 | 39.6* | -2.8 | -3.5
CCCCN(C)C(=O)c1cn(C)c2ccc(S(=O)(=O)N3CCC(C)CC3)cc2c1=O | 0.5 | -1.3 | 0.7 | -3.8 | 0.7
O=C1/C(=C/C=C/c2ccco2)SC(=S)N1c1ccc(O)cc1 | 58.1* | 16.0 | 60.0* | 59.4* | 93.5*
O=C(CSc1ccc(Cl)cc1)c1ccco1 | 20.4 | 11.0 | 2.8 | 72.9* | 97.9*
Cc1ccc(C(=O)Nc2ccc3c4c(cccc24)CC3)cc1[N+](=O)[O-] | -0.9 | -0.6 | -4.4 | -7.3 | -5.4
COc1ccc(S(N)(=O)=O)cc1C(=O)OCC(=O)Nc1ncc(Cl)c(C)c1Cl | -0.9 | 1.1 | 6.4 | 1.9 | 2.6
NS(=O)(=O)c1cccc(NC(=O)COC(=O)CC2Sc3ccccc3NC2=O)c1 (configuration not stated) | 0.1 | -4.1 | 8.4 | -5.4 | -1.2
SMILES | LMPTP block | STEP inh | SUMO1 PPI mod | Scp1 inh | DNMT1 block
O=C(NCCCNC(=O)c1ccc(-c2cc(Cl)ccc2Cl)o1)c1cnccn1 | -1.0 | -0.3 | -4.8 | -5.3 | -2.3
O=C(NC(=S)Nc1ccc(-c2ccc(CO)o2)cc1)c1cccs1 | 52.0* | 5.1 | 22.2 | -8.7 | 76.6*
CCOc1ccc(/C=C2\CCCc3c2nc2ccccc2c3C(=O)O)cc1OC | -5.8 | -78.4 | -18.9 | · | 78.1*
Cc1ccc(Cn2c(CCNc3nc(-c4ccc(C)cc4)cs3)nc3cc(C(=O)NCCCO)ccc32)cc1 | 2.0 | -0.8 | 51.9* | -3.0 | -77.8
NN1C(=O)/C(=C\c2ccco2)SC1=S | 7.0 | 7.8 | -10.0 | 0.3 | 51.6*
COc1cc2c3c(cccc3c1)C(=O)N(CCN1CCCC1)C2=O | 20.6 | -2.0 | -30.3 | · | 73.4*
N#Cc1c(SCC(=O)Nc2nc3ccccc3s2)sc2c(O)cc(=O)[nH]c12 | 64.1* | 11.8 | 29.7 | 61.3* | 91.4*
CC(=O)N1C(=O)c2cccc3cccc(c23)C(=O)N1C(C)=O | · | · | · | 0.6 | ·
Cc1oc2c(C)c3oc(=O)c(CCC(=O)O)c(C)c3cc2c1-c1ccccc1 | 4.1 | 2.0 | 38.3* | 17.7 | 3.3
CCOC(=O)C1(C)CCCN(C(=O)c2cc(C)on2)C1 (configuration not stated) | 0.0 | -2.9 | -2.3 | · | -0.9
CC1=NOC(=O)/C1=C\c1ccc(-c2ccc(Cl)cc2Cl)o1 | 6.7 | 3.2 | 53.3* | 9.4 | 91.3*
CCOC(=O)/C(=C\C=C1/Sc2cc(OCC)c(OCC)cc2N1CC)C(C)=O | 14.6 | -129.4 | -201.1 | 0.6 | 93.1*
CC(=O)Oc1ccc2c(c1)Oc1cc(OC(C)=O)ccc1C21OC(=O)c2ccccc21 | -0.9 | -6.4 | i | -4.8 | +
COc1ccc(C(O)c2ncc(-c3ccccc3F)[nH]2)cc1 (configuration not stated) | 0.2 | 0.8 | 12.1 | · | 50.7*
COC(=O)c1cc(S(=O)(=O)N2CCN(Cc3ccccc3)CC2)c[nH]1 | -0.5 | -1.1 | -2.6 | 0.6 | 1.2
COc1ccccc1NC(=O)CCCC(=O)OCC(F)(F)C(F)F | -1.3 | 2.5 | -2.6 | -2.0 | 8.8
Cc1cc(N/N=C/c2ccc(N(C)C)cc2)c2ccccc2n1 | 0.2 | -1.0 | 2.6 | -3.5 | -7.4
O=C(CSc1nnc(-c2ccco2)c(-c2ccco2)n1)Nc1ccccc1 | 52.8* | 17.8 | 76.9* | 58.5* | 118.5*
COc1cccc(-c2cnc(C(O)c3ccc(C(C)(C)C)cc3)[nH]2)c1 (configuration not stated) | 1.5 | 0.6 | 1.3 | · | 2.6

Screening results deposited in PubChem by Sanford-Burnham Center for Chemical Genomics.
